Experimental data published in ChEMBL document CHEMBL4765235, “Discovery of N-[Bis(4-methoxyphenyl)methyl]-4-hydroxy-2-(pyridazin-3-yl)pyrimidine-5-carboxamide (MK-8617), an Orally Active Pan-Inhibitor of Hypoxia-Inducible Factor Prolyl Hydroxylase 1-3 (HIF PHD1-3) for the Treatment of Anemia” (J Med Chem, 2016).

How the values were obtained:
[1] = Cmax in rhesus monkey at 1 mg/kg, po or 0.5 mg/kg, iv; format: ADME, organism-based, Macaca mulatta; design: dose 1 mg/kg; conditions: in vivo
Summary of the method: (§1)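 Single-dose PK at 1 mg/kg po and 0.5 mg/kg iv. Mouse clearance is from blood; dog and rhesus clearance is from plasma. Mouse vehicle, both routes: DMSO:PEG400:water (5:40:55, v/v/v). Dog and monkey iv vehicle: PEG200:12%HPCD:water (30:12:58 v/v/v). Dog and monkey po vehicle: Imwitor:Tween (1:1 w/w).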

[2] = Oral bioavailability in rhesus monkey at 1 mg/kg; format: ADME, organism-based, Macaca mulatta; conditions: in vivo
Summary of the method: (§2)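 Dog and rhesus monkey dosed 1 mg/kg po and 0.5 mg/kg iv. The iv vehicle was PEG200:12%HPCD:water (30:12:58 v/v/v); the po vehicle was Imwitor:Tween (1:1 w/w). Clearance was measured in plasma. Protein binding was measured in 100% serum.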

[3] = Half life in rhesus monkey at 1 mg/kg, po or 0.5 mg/kg, iv; format: ADME, organism-based, Macaca mulatta; conditions: in vivo; summary of the method: as §1
[4] = Plasma clearance in rhesus monkey at 1 mg/kg, po or 0.5 mg/kg, iv; format: ADME, organism-based, Macaca mulatta; summary of the method: as §2
[5] = target: Cytochrome P450 3A4 (Homo sapiens, UniProt P08684); assay: Inhibition of CYP3A4 (unknown origin); format: ADME
Chain of Cytochrome P450 3A4 (P08684 whole entry): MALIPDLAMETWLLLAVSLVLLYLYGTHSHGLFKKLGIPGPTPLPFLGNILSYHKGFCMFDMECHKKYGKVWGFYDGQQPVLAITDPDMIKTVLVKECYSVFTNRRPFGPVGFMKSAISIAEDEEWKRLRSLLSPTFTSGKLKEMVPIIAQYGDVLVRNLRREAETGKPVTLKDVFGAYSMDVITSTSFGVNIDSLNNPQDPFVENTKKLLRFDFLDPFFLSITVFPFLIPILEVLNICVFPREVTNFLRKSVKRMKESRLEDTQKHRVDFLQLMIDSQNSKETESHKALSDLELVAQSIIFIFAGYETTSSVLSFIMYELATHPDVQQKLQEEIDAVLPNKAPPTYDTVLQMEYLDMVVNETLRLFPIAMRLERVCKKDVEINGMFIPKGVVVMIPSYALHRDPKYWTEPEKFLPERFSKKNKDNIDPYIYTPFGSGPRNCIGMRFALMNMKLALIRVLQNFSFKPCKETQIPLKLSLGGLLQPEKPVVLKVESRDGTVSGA

[6] = Cmax in Sprague-Dawley rat at 1.5 mg/kg, po administered as single dose measured at 6 hrs; format: ADME, organism-based; design: route oral, time 6 hrs, dose 1.5 mg/kg; conditions: in vivo

Cmax [1]: 17 µM | bioavailability [2]: 52% | half-life [3]: 10 h | clearance [4]: 0.15 mL/min/kg | IC50 [5]: > 60 µM | Cmax [6]: 6.8 µM
Structure (SMILES): COc1ccc(C(NC(=O)c2cnc(-c3cccnn3)nc2O)c2ccc(OC)cc2)cc1
